Experiments:
[1] = target: T1, ATP-dependent translocase ABCB1 (Homo sapiens, UniProt P08183); assay: Inhibition of P-glycoprotein-mediated daunorubicin efflux in K562/R7 human leukemic cells overexpressing P-glycoprotein assessed as intracellular accumulation of daunorubicin at 10 uM after 1 hr by flow cytometry relative to progesterone; format: cell-based; design: scale not given: the % may be the effect or the level left
Outline: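 Pgp-overexpressing resistant K562/R7 human leukemic cells; intracellular daunorubicin (1 μM) accumulation measured with compound at 10 μM. Accumulation with progesterone (10 μM) was set as 100%, and compound values were expressed as percent of that, with standard deviation.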

[2] = tested on: K562; assay: Cytotoxicity against human K562 cells expressing very low P-glycoprotein at 10 uM after 24 hrs relative to control
[3] = target: T1, ATP-dependent translocase ABCB1; assay: Inhibition of P-glycoprotein-mediated daunorubicin efflux in K562/R7 human leukemic cells overexpressing P-glycoprotein assessed as intracellular accumulation of daunorubicin at 10 uM after 1 hr by flow cytometry; format: cell-based; design: scale not given: the % may be the effect or the level left
Outline: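 K562/R7 human leukemic cells overexpressing Pgp; intracellular daunorubicin (1 μM) accumulation measured with test compounds at 10 μM. Progesterone (10 μM) served as positive control; accumulation with progesterone set as 100%, values expressed as percent of progesterone accumulation; standard deviation reported.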

T1 sequence (P08183 whole entry): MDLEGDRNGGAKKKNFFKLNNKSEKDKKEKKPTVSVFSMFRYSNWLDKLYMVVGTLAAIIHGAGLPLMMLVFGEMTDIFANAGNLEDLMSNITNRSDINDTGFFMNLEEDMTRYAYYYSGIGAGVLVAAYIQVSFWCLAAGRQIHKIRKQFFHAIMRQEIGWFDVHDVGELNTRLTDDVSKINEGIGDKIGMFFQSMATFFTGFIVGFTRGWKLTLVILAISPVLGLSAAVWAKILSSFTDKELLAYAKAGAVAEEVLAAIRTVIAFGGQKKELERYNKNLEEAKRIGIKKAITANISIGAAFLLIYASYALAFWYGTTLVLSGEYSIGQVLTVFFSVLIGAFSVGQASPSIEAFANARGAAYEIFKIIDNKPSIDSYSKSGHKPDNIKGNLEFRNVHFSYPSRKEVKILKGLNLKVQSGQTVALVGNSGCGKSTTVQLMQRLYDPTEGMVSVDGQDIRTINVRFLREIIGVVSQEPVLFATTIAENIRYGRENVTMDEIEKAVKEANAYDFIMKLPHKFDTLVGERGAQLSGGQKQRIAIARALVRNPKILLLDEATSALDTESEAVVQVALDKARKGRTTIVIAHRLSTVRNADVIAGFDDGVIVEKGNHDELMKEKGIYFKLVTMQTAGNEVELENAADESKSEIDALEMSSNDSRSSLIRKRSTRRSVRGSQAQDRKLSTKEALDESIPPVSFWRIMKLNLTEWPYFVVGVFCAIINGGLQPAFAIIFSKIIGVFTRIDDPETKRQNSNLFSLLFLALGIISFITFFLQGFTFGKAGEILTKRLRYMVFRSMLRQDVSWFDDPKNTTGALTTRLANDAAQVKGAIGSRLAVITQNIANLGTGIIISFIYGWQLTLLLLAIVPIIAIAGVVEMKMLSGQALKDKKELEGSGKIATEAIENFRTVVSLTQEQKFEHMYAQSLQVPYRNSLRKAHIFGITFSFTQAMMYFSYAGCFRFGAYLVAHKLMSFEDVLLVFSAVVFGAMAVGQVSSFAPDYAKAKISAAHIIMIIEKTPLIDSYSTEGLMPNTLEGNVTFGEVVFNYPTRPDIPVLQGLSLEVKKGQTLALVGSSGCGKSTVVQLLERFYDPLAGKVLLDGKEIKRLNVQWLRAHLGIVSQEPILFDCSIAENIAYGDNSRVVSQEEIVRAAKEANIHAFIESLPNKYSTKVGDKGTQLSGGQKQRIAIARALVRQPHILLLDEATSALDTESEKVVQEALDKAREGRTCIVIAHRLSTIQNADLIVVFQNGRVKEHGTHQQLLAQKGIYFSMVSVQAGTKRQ

| Activity [1] | Structure (SMILES) | Activity [2] | Activity [3] |
| --- | --- | --- | --- |
| 72.2% | C[C@]12CC[C@H]3[C@@H](CCC4=CC(=O)CC[C@@]43C)[C@@H]1CC[C@@H]2C(=O)NC/C=C/Cn1cnc2c(N)ncnc21 | 80% | – |
| 110.9% | C[C@]12CC[C@H]3[C@@H](CCC4=CC(=O)CC[C@@]43C)[C@@H]1CC[C@@H]2C(=O)NCCCCCCn1cnc2c(N)ncnc21 | 80% | – |
| – | CC(=O)[C@H]1CC[C@H]2[C@@H]3CCC4=CC(=O)CC[C@]4(C)[C@H]3CC[C@]12C [PROGESTERONE] | – | 25% |
| 61.2% | C[C@]12CC[C@H]3[C@@H](CCC4=CC(=O)CC[C@@]43C)[C@@H]1CC[C@@H]2C(=O)NCC#CCn1cnc2c(N)ncnc21 | 80% | – |
| 78% | C[C@]12CC[C@H]3[C@@H](CCC4=CC(=O)CC[C@@]43C)[C@@H]1CC[C@@H]2C(=O)NCCCCn1cnc2c(N)ncnc21 | 80% | – |
| 98.1% | C[C@]12CC[C@H]3[C@@H](CCC4=CC(=O)CC[C@@]43C)[C@@H]1CC[C@@H]2C(=O)NCc1ccc(Cn2cnc3c(N)ncnc32)cc1 | 80% | – |
| 98.9% | C[C@]12CC[C@H]3[C@@H](CCC4=CC(=O)CC[C@@]43C)[C@@H]1CC[C@@H]2C(=O)NC[C@H]1CC[C@H](Cn2cnc3c(N)ncnc32)CC1 | 80% | – |
| 86.2% | C[C@]12CC[C@H]3[C@@H](CCC4=CC(=O)CC[C@@]43C)[C@@H]1CC[C@@H]2C(=O)NC/C=C\Cn1cnc2c(N)ncnc21 | 80% | – |

Source: ChEMBL document CHEMBL1157787, “Design, synthesis and evaluation of progesterone-adenine hybrids as bivalent inhibitors of P-glycoprotein-mediated multidrug efflux” (Bioorg Med Chem Lett, 2010)
